# Compound activity from PubChem.
# MrgX1 allo act – allosterically activates human MrgX1 receptor signaling; MrgX1-HEK293, Fluo-4 calcium flux, FDSS; active compounds read high; B-score at 10 µM; hit rate 0.63% among 310,000; AID 588675;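 active = plate-corrected calcium response at least 3 library SD above typical, normal starting fluorescence, not activating the receptor alone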;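 note: compound read alongside a low EC10 to EC30 dose of BAM8-22 agonist; peak minus trough fluorescence over baseline measured at the second addition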
# Target sequence (Q96LB2 whole entry, looked up): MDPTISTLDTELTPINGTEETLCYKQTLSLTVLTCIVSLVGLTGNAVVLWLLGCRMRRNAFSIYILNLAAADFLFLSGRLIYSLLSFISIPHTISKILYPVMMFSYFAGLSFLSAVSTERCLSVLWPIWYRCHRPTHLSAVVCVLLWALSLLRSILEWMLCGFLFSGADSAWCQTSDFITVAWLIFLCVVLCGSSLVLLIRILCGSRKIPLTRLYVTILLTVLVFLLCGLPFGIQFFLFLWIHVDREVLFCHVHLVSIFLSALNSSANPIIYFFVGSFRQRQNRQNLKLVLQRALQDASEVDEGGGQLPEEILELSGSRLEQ
# MrgX1 antag – human MrgX1 receptor antagonism, primary screen; Q96LB2; AID 588676; MRGX1-HEK293 calcium flux, Fluo-4, BAM8-22 antagonism; active compounds read low; hit rate 1.3% among 310,000; B-score at 10 µM;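 active = calcium-response B-score plate-corrected more than 3 library SD below zero, starting fluorescence within 5 deviations, no agonist response on first addition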;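 note: peak minus trough fluorescence over baseline after final BAM8-22 challenge near maximal dose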
# MrgX1 agonist – activates human MrgX1 receptor signaling. hit rate 0.44% among 310,000. AID 588627. Q96LB2. B-score at 10 µM. MrgX1-HEK293 cells, Fluo-4 calcium fluorescence, agonist mode; active compounds read high;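 active = calcium response B-score plate-corrected fluorescence ratio at least 3 library SD, with starting fluorescence B-score inside 5 SD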
#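 Test system: HEK293 cells stably expressing human MrgX1 receptor; amount: 15,000 cells per well; doses: compound delivered in addition one of three; times: overnight plating before 1 h dye loading; detection: Fluo-4 NW calcium-flux fluorescence, kinetic read; read-out basis: B-scored fluorescence response ratio; controls: positive and negative controls per plate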
# RGS4 pot – RGS4 potentiation or activation. HEK293 M3R/inducible RGS4, carbachol calcium flux Fluo4; active compounds read low. B-score at 10 µM. hit rate 0.92% among 310,000. AID 463111;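 active = B-score of the integrated calcium signal more than 4 SD below the library mean, with starting fluorescence not abnormally high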;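 note: negative B-score means reduced calcium response which marks RGS4 activation or potentiation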
#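 System: HEK293 FlpIn-TREx cells, stable M3R, doxycycline-inducible RGS4. Timing: overnight RGS4 induction, 30 min dye load 37 °C, 20 min compound RT. Also added: carbachol, ECmax concentration. Measured by: Fluo4 fluorescence kinetic imaging of calcium. Evaluation: integrated calcium ratio converted to B score.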
# RGS4 inh – human RGS4 inhibition | P49798 | HEK293 M3R/RGS4 inducible, Fluo-4 calcium flux; active compounds read high; triggered by carbachol at its EC20 | B-score at 10 µM | hit rate 0.45% among 310,000;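 active = B-score, a plate-corrected calcium signal, over three deviations above library mean, with baseline fluorescence within five deviations of library mean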;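 note: RGS4 expression induced by doxycycline in cells with stable M3 receptor; B-score is computed from the integrated fluorescence ratio over baseline after carbachol; higher B-score means a larger calcium signal and so more RGS4 inhibition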
# Target sequence (P49798 whole entry, looked up): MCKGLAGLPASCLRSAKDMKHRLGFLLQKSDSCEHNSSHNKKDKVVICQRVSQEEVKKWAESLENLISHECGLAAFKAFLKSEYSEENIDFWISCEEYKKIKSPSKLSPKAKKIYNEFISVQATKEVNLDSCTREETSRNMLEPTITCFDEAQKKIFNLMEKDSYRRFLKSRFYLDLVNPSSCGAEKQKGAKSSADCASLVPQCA
# MrgX1 ant reconf – confirmation of human MrgX1 receptor antagonists | hit rate 19% among 2,300 | remaining BAM8-22 calcium response % of control (active compounds read low), % at 10 µM | MrgX1-HEK293, BAM8-22 calcium flux, Fluo-4; active compounds read low | shares compounds with MrgX1 antag;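 active = remaining agonist calcium response no higher than 100% minus 3 SD of agonist-only control wells, with starting fluorescence near control levels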;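 note: agonist BAM8-22 given at a near maximal EC90 to ECmax level; peak minus minimum fluorescence divided by baseline after agonist addition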
# HEK293 Ca flux – activity in parental HEK293 cells lacking MrgX1; shares compounds with MrgX1 antag; Fluo-4 calcium fluorescence, FDSS; fluorescence ratio F(max-min)/F0 at 10 µM; hit rate 2% among 4,000; AID 624111;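 active = duplicate-averaged calcium fluorescence ratio at least three times the standard deviation of buffer wells, a nonspecific response in parental cells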
# HEK293 Ca counter – counter-screen for MrgX1 allosteric activators: effect in parental HEK293 cells; fluorescence ratio F(max-min)/F0 at 10 µM; parental HEK293 calcium flux, Fluo-4 fluorescence ratio; active compounds read high; hit rate 0.4% among 4,000; shares compounds with MrgX1 antag;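 active = calcium fluorescence ratio, averaged over duplicates, at least 3 SD of the buffer-well ratio, meaning a nonspecific response in receptor-free cells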;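 note: untransfected parental HEK293 lacking MrgX1 used as counterscreen for MrgX1 allosteric activators; fluorescence change taken during the second addition on a kinetic imager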
# HEK293 Ca cntr2 – MrgX1 activator counter-screen hit in parental HEK293 cells; shares compounds with MrgX1 antag; Fluo-4 calcium fluorescence (FDSS); active compounds read high; fluorescence ratio F(max-min)/F0 at 10 µM; hit rate 8.7% among 4,000;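 active = calcium fluorescence ratio at least three times the spread of buffer wells, meaning a non-specific response in parental cells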
# Numbers without * were called inactive; i = inactive; / = not tested or not shown. This is a sample that favours compounds with a hit; in the whole collection about 3.5% have one here.
SMILES,MrgX1 allo act,MrgX1 antag,MrgX1 agonist,RGS4 pot,RGS4 inh,MrgX1 ant reconf,HEK293 Ca flux,HEK293 Ca counter,HEK293 Ca cntr2
CCCCCc1nnc(NC(=O)C2=COCCO2)s1,i,i,i,i,i,/,/,/,/
CCOc1cc(C(C(=O)NCC2CCCO2)N(C(=O)Cn2nnc3ccccc32)c2ccccc2OC)ccc1O (configuration not stated),i,i,i,i,i,/,/,/,/
Cn1cc(Br)c(C(=O)N/N=C/c2cc3ccccc3nc2Cl)n1,i,i,i,i,i,/,/,/,/
O=C(CNC(=O)c1ccc(Br)o1)NCc1cccc(Cl)c1,i,i,i,i,i,/,/,/,/
O=C(/C=C/c1ccco1)N(Cc1ccc(Cl)cc1)C1CCS(=O)(=O)C1 (configuration not stated),i,i,i,i,i,/,/,/,/
CCOc1cc(C(=O)Nn2cnnc2)cc(OCC)c1OCC,i,-4.6*,i,i,i,i,i,i,i
COc1ccccc1CNC(=O)COC(=O)CCN=C1NS(=O)(=O)c2ccccc21,i,i,i,i,i,/,/,/,/
CC(=O)c1cccc(NC(=O)CCCCCn2nnc3ccccc3c2=O)c1,i,i,i,i,i,/,/,/,/
CCc1ccc2c(CN(C)Cc3ccccc3OC)cc(=O)oc2c1,i,i,i,i,i,/,/,/,/
N#Cc1nc(Cc2ccccc2)oc1NCCN1CCOCC1,i,-7.5*,i,i,i,i,i,i,i
CN1CCN(S(=O)(=O)c2cccc(C(=O)Nc3sc4c(c3-c3nc5ccccc5[nH]3)CCCC4)c2)CC1,i,-5.5*,i,i,i,55%*,i,i,i
O=C1c2ccccc2C(=O)N1CC(O)CN1CCOCC1 (configuration not stated),i,-5.2*,i,i,i,i,i,i,i
Nc1ncn(-c2ncc(C(F)(F)F)cc2Cl)n1,i,i,i,i,i,/,/,/,/
Cc1ccc(C(=O)Nc2ccncc2)cc1S(=O)(=O)N1CCOCC1,i,-4.6*,i,i,i,i,i,i,64*
COc1ccccc1C(=O)Nc1c(C(=O)N(CCN(C)C)Cc2ccco2)oc2ccccc12,i,i,i,i,i,/,/,/,/
Cn1c(SCC(=O)NNC(=O)Nc2ccc(Cl)cc2)nnc1-c1ccccc1,i,i,i,i,i,/,/,/,/
CCc1ccc(N2CC(C(=O)Nc3nccs3)CC2=O)cc1 (configuration not stated),i,-5*,i,i,i,i,i,i,i
CCOC(=O)C1CCN(C(=O)Cn2c(=O)oc3cc(S(=O)(=O)N4CCCC4)ccc32)CC1,i,-5.1*,i,i,i,i,i,i,i
Cc1ccc(C(=O)CSc2nnc(-c3ccco3)n2C)cc1,i,i,i,i,i,/,/,/,/
COCCN=C1Sc2nc3ccc(C)cc3cc2CN1Cc1ccco1,i,-5.4*,i,i,i,i,i,i,i
NC(=O)c1ccsc1NC(=O)COC(=O)Cc1cccc2ccccc12,i,-6.8*,i,i,i,42%*,i,i,i
CC(C)Cc1ccc(C(C)C(=O)Nc2ccc(O)cc2)cc1 (configuration not stated),i,-8.2*,i,i,i,i,i,i,66*
O=c1[nH]c(CN2CCN(S(=O)(=O)/C=C/c3ccccc3)CC2)nc2cc(Cl)ccc12,i,i,i,i,i,/,/,/,/
